Test results: ChEMBL document CHEMBL4270523, “A comparative study of non-native N-acyl l-homoserine lactone analogs in two Pseudomonas aeruginosa quorum sensing receptors that share a common native ligand yet inversely regulate virulence” (Bioorg Med Chem, 2018)

Assays:
[1] = target: T1, Transcriptional activator protein LasR (Pseudomonas aeruginosa (strain ATCC 15692 / PAO1 / 1C / PRS 101 / LMG12228)) (UniProt P25084); assay: Agonist activity at Pseudomonas aeruginosa LasR expressed in Escherichia coli JLD271 harboring LasR expression plasmid pJN105L and lasI-lacZ transcriptional fusion reporter pSC11-L measured after 35 mins by Miller-type beta-galactosidase reporter gene assay relative to OdDHL
T1 sequence (whole entry): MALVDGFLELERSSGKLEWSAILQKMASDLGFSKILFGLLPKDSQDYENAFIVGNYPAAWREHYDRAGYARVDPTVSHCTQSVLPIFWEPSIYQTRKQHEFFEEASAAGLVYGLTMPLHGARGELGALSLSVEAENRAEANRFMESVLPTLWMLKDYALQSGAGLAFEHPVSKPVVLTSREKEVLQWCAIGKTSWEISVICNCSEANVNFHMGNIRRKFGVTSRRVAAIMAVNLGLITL
Summary of the method: (§1)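 E. coli JLD271 (ΔsdiA) reporter cells grown in LB at 37 °C. Miller-type β-galactosidase assay with CPRG or ONPG substrate; growth read as OD600. Compounds tested from 1 pM to 100 μM. Activity is expressed relative to 100 μM OdDHL. EC50 taken from dose–response curves. Run in triplicate, n ≥ 3 trials; 95% CIs from SEM. Maximum activation has error ±10%.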

[2] = target: T2, PhzR (Pseudomonas aeruginosa) (UniProt Q9RMS5); assay: Agonist activity at Pseudomonas aeruginosa QscR expressed in Escherichia coli JLD271 harboring QscR expression plasmid pJN105Q and pPA1897-lacZ transcriptional fusion reporter pSC11-Q measured after 35 mins by Miller-type beta-galactosidase reporter gene assay relative to OdDHL; summary of the method: as §1
T2 sequence (whole entry): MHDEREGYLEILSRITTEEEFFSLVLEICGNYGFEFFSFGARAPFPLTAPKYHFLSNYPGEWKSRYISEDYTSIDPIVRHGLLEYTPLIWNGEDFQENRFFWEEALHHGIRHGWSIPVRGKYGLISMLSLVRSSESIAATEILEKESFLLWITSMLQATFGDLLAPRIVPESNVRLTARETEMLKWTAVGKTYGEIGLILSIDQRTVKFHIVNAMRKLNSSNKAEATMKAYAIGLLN

PhzR [3] = target: T3, PhzR (Pseudomonas aeruginosa, UniProt Q9RMS5); assay: (§2) Agonist activity at Pseudomonas aeruginosa QscR expressed in Escherichia coli JLD271 harboring QscR expression plasmid pJN105Q and pPA1897-lacZ transcriptional fusion reporter pSC11-Q measured after 35 mins by Miller-type beta-galactosidase reporter gene assay
T3 sequence (Q9RMS5 whole entry): T2 sequence (whole entry)
Summary of the method: as §1, with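 “curves.” for “curves. Run in triplicate, n ≥ 3 trials; 95% CIs from SEM.”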

[4] = target: T4, Transcriptional activator protein LasR (Pseudomonas aeruginosa (strain ATCC 15692 / PAO1 / 1C / PRS 101 / LMG12228), UniProt P25084); assay: (§3) Agonist activity at Pseudomonas aeruginosa LasR expressed in Escherichia coli JLD271 harboring LasR expression plasmid pJN105L and lasI-lacZ transcriptional fusion reporter pSC11-L measured after 35 mins by Miller-type beta-galactosidase reporter gene assay
T4 sequence (P25084 whole entry): T1 sequence (whole entry)
Summary of the method: as §1, with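 “curves.” for “curves. Run in triplicate, n ≥ 3 trials; 95% CIs from SEM.”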

PhzR [5] = target: T3, PhzR; assay: as §2, with “Antagonist” for “Agonist”, “using ONPG as substrate assessed as inhibition of OdDHL-induced receptor activation” for “measured”, “4 hrs” for “35 mins”
[6] = target: T2, PhzR (Pseudomonas aeruginosa); assay: as above; conditions: concentration not given here
[7] = target: T1, Transcriptional activator protein LasR (Pseudomonas aeruginosa (strain ATCC 15692 / PAO1 / 1C / PRS 101 / LMG12228)); assay: as §3, with “Antagonist” for “Agonist”, “assessed as inhibition of OdDHL-induced receptor activation” for “measured”, “4 hrs” for “35 mins”; conditions: concentration not given here
[8] = target: T4, Transcriptional activator protein LasR; assay: as above

| SMILES | Activity [1] [%] | Activity [2] [%] | EC50 (PhzR [3]) [nM] | EC50 [4] [nM] | IC50 (PhzR [5]) [nM] | inhibition [6] [%] | inhibition [7] [%] | IC50 [8] [nM] |
| --- | --- | --- | --- | --- | --- | --- | --- | --- |
| CCCCCCCCCC(=O)CC(=O)N[C@H]1CCSC1=O | 100 | 110 | 80.5 | 1.53 |  |  |  |  |
| CCCCCCCCCC(=O)CC(=O)N[C@@H]1CCOC1=O | 99 | 110 |  |  |  |  |  |  |
| CCCCCCCCCC(=O)CC(=O)NC1CCCC1 | 88 | 100 | 359 | 162 |  |  |  |  |
| CCCCCCCCCC(=O)CC(=O)O[C@H]1CCOC1=O | 27 | 37 |  |  | > 250000 | 23 | 53 | > 250000 |
| CCCCCCCCCC(=O)CC(=O)N[C@H]1CCNC1=O | 110 | 56 | 3320 | 29.7 |  |  |  |  |
| CCCCCCCCCCCS(=O)(=O)N[C@H]1CCOC1=O | 6.4 | 72 | 1590 |  |  |  |  |  |
| CCCCCCCCCC(=O)CC(=O)N[C@H]1CCO[C@@H]1O | 96 | 110 | 3460 | 1880 |  |  |  |  |
| CCCCCCCCCC(=O)CC(=O)NCC1CCCO1 (stereo not given) | 96 | 3.2 |  | 256 | > 250000 | 59 |  |  |
| CCCCCCCCCC(=O)CC(=O)N[C@H]1CCOC1 | 81 | 74 | 815 | 906 |  |  |  |  |
| CCCCCCCCCC(=O)CC(=O)N[C@H]1CCCC1=O | 110 | 77 | 834 | 14.9 |  |  |  |  |
